Laboratory results from paper PMC7881365 (Xenobiotica; the fate of foreign compounds in biological …, 2020).

What was measured:
[1] = molecular target: T1, CYP1A1 (Homo sapiens, UniProt P04798); assay type: in vitro ADME; conditions: peak intensities
T1 sequence (P04798 1-512): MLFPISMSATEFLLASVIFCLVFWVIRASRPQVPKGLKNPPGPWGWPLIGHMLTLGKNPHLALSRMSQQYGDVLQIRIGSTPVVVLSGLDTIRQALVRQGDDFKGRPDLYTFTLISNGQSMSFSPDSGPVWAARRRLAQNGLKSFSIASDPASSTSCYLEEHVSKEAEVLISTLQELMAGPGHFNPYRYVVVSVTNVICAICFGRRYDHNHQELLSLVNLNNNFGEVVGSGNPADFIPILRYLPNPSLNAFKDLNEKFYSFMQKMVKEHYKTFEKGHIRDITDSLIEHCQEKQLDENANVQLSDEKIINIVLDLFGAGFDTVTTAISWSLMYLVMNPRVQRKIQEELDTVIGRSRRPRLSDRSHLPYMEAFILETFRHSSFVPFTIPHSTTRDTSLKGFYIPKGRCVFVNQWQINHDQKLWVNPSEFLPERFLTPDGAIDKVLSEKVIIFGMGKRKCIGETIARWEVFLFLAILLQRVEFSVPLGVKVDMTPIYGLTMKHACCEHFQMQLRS
How it was run: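 Reconstituted system: purified E. coli-expressed CYP1A1 (50 pmol), NADPH-P450 reductase (100 pmol), DLPC (50 µg), no b5. Incubated with 60 µM methoxyflavone test compound at 37 °C for 20 min after 1 min preincubation, started with NADPH-generating system (0.5 mM NADP+, 5 mM glucose 6-phosphate, 0.5 unit/mL dehydrogenase). Quenched with ice-cold CH3CN and centrifuged. LC-MS/MS positive ESI; product as peak intensity, two or three determinations.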

[2] = molecular target: T2, CYP1A2 (Homo sapiens, UniProt P05177); assay type: in vitro ADME; conditions: peak intensities
T2 sequence (P05177 1-516): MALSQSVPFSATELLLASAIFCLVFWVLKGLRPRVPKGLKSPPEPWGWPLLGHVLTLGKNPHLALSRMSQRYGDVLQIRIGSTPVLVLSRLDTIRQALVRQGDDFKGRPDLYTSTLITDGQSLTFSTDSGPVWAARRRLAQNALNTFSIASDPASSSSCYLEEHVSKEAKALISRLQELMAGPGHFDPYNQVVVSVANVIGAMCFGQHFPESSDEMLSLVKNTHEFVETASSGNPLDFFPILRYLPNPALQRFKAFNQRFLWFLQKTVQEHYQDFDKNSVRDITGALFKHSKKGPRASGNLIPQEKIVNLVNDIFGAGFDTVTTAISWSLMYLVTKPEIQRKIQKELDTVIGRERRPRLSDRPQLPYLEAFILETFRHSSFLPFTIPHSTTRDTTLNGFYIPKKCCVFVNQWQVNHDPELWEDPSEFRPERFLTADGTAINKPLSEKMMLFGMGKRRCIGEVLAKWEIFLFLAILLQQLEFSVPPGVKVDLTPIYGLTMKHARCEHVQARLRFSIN

[3] = molecular target: T3, CYP1B1.1 (Homo sapiens, UniProt Q16678); assay type: in vitro ADME; conditions: peak intensities
T3 sequence (Q16678 1-543): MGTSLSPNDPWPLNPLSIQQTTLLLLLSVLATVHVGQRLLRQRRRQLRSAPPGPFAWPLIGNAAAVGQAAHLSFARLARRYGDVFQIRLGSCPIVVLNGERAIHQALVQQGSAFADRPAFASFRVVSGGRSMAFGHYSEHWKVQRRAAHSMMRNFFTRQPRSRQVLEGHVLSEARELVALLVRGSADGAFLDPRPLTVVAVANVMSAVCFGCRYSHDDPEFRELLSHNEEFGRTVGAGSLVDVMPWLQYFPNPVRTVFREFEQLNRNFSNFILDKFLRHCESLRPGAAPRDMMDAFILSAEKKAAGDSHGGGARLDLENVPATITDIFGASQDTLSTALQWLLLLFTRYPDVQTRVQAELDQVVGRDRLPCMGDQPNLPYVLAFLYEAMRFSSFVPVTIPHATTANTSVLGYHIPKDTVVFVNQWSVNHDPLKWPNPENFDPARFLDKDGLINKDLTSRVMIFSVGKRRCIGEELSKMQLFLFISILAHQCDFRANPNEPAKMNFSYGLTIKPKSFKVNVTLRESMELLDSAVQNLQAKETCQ

[4] = molecular target: T4, CYP1B1.3 (Homo sapiens, UniProt Q16678); assay type: in vitro ADME; conditions: peak intensities
T4 sequence (Q16678 1-543): T3 sequence (Q16678 1-543)

[5] = molecular target: T5, CYP2B6 (Homo sapiens, UniProt P20813); assay type: in vitro ADME; conditions: peak intensities
T5 sequence (P20813 1-491): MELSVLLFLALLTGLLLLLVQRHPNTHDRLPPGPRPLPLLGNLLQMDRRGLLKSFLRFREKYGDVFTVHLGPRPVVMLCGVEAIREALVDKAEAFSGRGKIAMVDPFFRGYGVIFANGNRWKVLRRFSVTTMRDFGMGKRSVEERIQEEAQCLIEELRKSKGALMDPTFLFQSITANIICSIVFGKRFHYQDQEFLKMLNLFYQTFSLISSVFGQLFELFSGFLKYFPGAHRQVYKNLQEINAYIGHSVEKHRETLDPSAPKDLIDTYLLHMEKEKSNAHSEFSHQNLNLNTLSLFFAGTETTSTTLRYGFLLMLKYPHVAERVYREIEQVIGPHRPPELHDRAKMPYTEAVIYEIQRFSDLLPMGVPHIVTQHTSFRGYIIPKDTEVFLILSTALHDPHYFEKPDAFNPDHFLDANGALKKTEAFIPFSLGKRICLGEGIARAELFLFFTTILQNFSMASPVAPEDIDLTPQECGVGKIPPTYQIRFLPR
How it was run: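 E. coli membranes co-expressing CYP2B6 and NADPH-P450 reductase (50 pmol P450) incubated with 60 µM methoxyflavone test compound at 37 °C for 20 min. Reaction started after 1 min preincubation with NADPH-generating system (0.5 mM NADP+, 5 mM glucose 6-phosphate, 0.5 unit/mL glucose 6-phosphate dehydrogenase). Stopped with ice-cold CH3CN, then centrifuged. Supernatant analysed by LC-MS/MS (positive ESI); products reported as peak intensities, from two or three determinations.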

[6] = tested on: Hela and SH-SY5Y cells; conditions: ref Fatokun et al. (2013; 2014); cited from earlier work

Row | Compound | formation of 2′Me255a (m/z 255 product) [1] | formation of 2′Me255a (m/z 255 product) [2] | formation of 2′Me239a (possibly 2′OHF) [3] | formation of 2′Me255a (m/z 255 product) [3] | formation of 2′Me239a (possibly 2′OHF) [4] | formation of 2′Me255a (m/z 255 product) [4] | formation of 2′Me239a (possibly 2′OHF) [5] | formation of 2′Me255a (m/z 255 product) [5] | prevention of decreases in cell viability caused by N-methyl-N′-nitro-N-nitrosoguanine [6]
1 | COc1ccccc1-c1cc(=O)c2ccccc2o1 [2′MeF, 2′-methoxyflavone] | very low levels | very low levels | highly active | very low levels | highly active | very low levels | highly active | very low levels | –
2 | COc1ccc(-c2cc(=O)c3ccccc3o2)cc1OC [3′,4′-dimethoxyflavone, reference compound] | – | – | – | – | – | – | – | – | effectively prevent decreases in cell viability
3 | COc1ccc(-c2cc(=O)c3ccccc3o2)cc1 [4′MeF, 4′-methoxyflavone] | – | – | – | – | – | – | – | – | effectively prevent decreases in cell viability
